In brackets after ≈: the same amount, converted by molar mass. Activity calls are given as the source filed them. The rule behind the calls is not given here.
Experiments:
Rattus norvegicus = experiment: Dose normalised AUC in Sprague-Dawley rat at 10 mg/kg, po by LC-MS analysis; type: ADME, organism-based; parameters: dose 10 mg/kg, route oral; settings: in vivo
Procedure, shortened: (§1)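 PK in Sprague-Dawley rats (iv solution in DMSO via an indwelling jugular cannula, or oral suspension in aqueous methylcellulose/Methocel) and beagle dogs (iv and oral given crossover, same vehicles). Plasma levels by LC-MS. F from oral versus iv dose-normalized AUC. Average of at least two animals; rat values within 25% of the mean.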

Canis familiaris [1] = experiment: Dose normalised AUC in Beagle dog at 10 mg/kg, po by LC-MS analysis; type: ADME, organism-based, Canis lupus familiaris; parameters: dose 10 mg/kg, route oral; settings: in vivo; procedure, shortened: as §1
[2] = system: Human immunodeficiency virus; experiment: Antiviral activity against Human immunodeficiency virus harboring reverse transcriptase G190S mutant assessed as inhibition of viral replication; type: functional, organism-based
Procedure, shortened: (§2)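 Phenosense cell culture assay against a panel of clinically derived RT mutant viruses in the presence of 10% FBS. IC50 is the compound concentration blocking 50% of viral replication. Each value is the average of two determinations.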

[3] = system: Human immunodeficiency virus; experiment: Antiviral activity against Human immunodeficiency virus harboring reverse transcriptase K103N/P225H double mutant assessed as inhibition of viral replication; type: functional, organism-based; procedure, shortened: as §2
[4] = system: Human immunodeficiency virus; experiment: Antiviral activity against Human immunodeficiency virus harboring reverse transcriptase K101E/G190A double mutant assessed as inhibition of viral replication; type: functional, organism-based; procedure, shortened: as §2
[5] = system: Human immunodeficiency virus; experiment: Antiviral activity against Human immunodeficiency virus harboring reverse transcriptase K103N/Y181C/G190A triple mutant assessed as inhibition of viral replication; type: functional, organism-based; procedure, shortened: as §2
[6] = system: Human immunodeficiency virus; experiment: Antiviral activity against Human immunodeficiency virus harboring reverse transcriptase K101E/Y181C/G190A triple mutant assessed as inhibition of viral replication; type: functional, organism-based; procedure, shortened: as §2
[7] = system: Human immunodeficiency virus; experiment: Antiviral activity against Human immunodeficiency virus harboring reverse transcriptase V106A/G190A/F227L triple mutant assessed as inhibition of viral replication; type: functional, organism-based; procedure, shortened: as §2
[8] = system: Human immunodeficiency virus; experiment: Antiviral activity against Human immunodeficiency virus harboring reverse transcriptase L100l/K103N/P225P/H triple mutant assessed as inhibition of viral replication; type: functional, organism-based; procedure, shortened: as §2
[9] = Inhibition of Human immunodeficiency virus reverse transcriptase by SPA assay
[10] = system: Human immunodeficiency virus; experiment: Antiviral activity against Human immunodeficiency virus expressing wild type reverse transcriptase infected in human MT4 cells by p24 antigen assay in the presence of 10% FBS; type: functional; settings: Human immunodeficiency virus 1, MT4; read-out: CIC95
Procedure, shortened: (§3)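 MT-4 human T-lymphoid cells in RPMI 1640 with either 10% FBS or 50% NHS; CIC95 taken as the concentration inhibiting virus spread/replication by >95%. Geometric mean of at least two determinations, individual values within 2-fold; SEM given when ≥3 determinations.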

[11] = system: Human immunodeficiency virus; experiment: Antiviral activity against Human immunodeficiency virus expressing reverse transcriptase K103N mutant infected in human MT4 cells by p24 antigen assay in the presence of 10% FBS; type: functional; settings: Human immunodeficiency virus 1, MT4; read-out: CIC95
Procedure, shortened: (§4)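 Antiviral spread assay in MT-4 human T-lymphoid cells kept in RPMI 1640 with 10% FBS. Value is the CIC95, the concentration inhibiting virus replication by >95%. Reported as the geometric mean of at least two determinations, all within 2-fold of the mean. Cytotoxicity was checked up to the assay upper limit of 8.3 μM.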

[12] = system: Human immunodeficiency virus; experiment: Antiviral activity against Human immunodeficiency virus expressing reverse transcriptase Y181C mutant infected in human MT4 cells by p24 antigen assay in the presence of 10% FBS; type: functional; settings: Human immunodeficiency virus 1, MT4; read-out: CIC95; procedure, shortened: as §4
[13] = system: Human immunodeficiency virus; experiment: Antiviral activity against Human immunodeficiency virus expressing wild type reverse transcriptase infected in human MT4 cells by p24 antigen assay in the presence of 50% normal human serum; type: functional; settings: Human immunodeficiency virus 1, MT4; read-out: CIC95; procedure, shortened: as §3
MT4 = experiment: Cytotoxicity against human MT4 cells up to 8.3 uM; type: cell-based
Procedure, shortened: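 MT-4 cells in RPMI 1640 with 10% FBS or 50% NHS, run alongside the antiviral CIC95 assay; cytotoxicity checked up to the assay upper limit of 8.3 μM.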

[14] = system: Human immunodeficiency virus; experiment: Antiviral activity against multidrug-resistant Human immunodeficiency virus assessed as inhibition of viral replication; type: functional, organism-based; procedure, shortened: as §2
[15] = system: Human immunodeficiency virus; experiment: Antiviral activity against wild type Human immunodeficiency virus assessed as inhibition of viral replication; type: functional, organism-based
[16] = system: Human immunodeficiency virus; experiment: Antiviral activity against Human immunodeficiency virus harboring reverse transcriptase K103N mutant assessed as inhibition of viral replication; type: functional, organism-based; procedure, shortened: as §2
[17] = system: Human immunodeficiency virus; experiment: Antiviral activity against Human immunodeficiency virus harboring reverse transcriptase Y181C mutant assessed as inhibition of viral replication; type: functional, organism-based; procedure, shortened: as §2
[18] = system: Human immunodeficiency virus; experiment: Antiviral activity against Human immunodeficiency virus harboring reverse transcriptase L100l mutant assessed as inhibition of viral replication; type: functional, organism-based; procedure, shortened: as §2
[19] = system: Human immunodeficiency virus; experiment: Antiviral activity against Human immunodeficiency virus harboring reverse transcriptase Y188L mutant assessed as inhibition of viral replication; type: functional, organism-based; procedure, shortened: as §2
[20] = system: Human immunodeficiency virus; experiment: Antiviral activity against Human immunodeficiency virus harboring reverse transcriptase G190A mutant assessed as inhibition of viral replication; type: functional, organism-based; procedure, shortened: as §2
[21] = Volume of distribution in Beagle dog at 2 mg/kg, po and 0.5 mg/kg, iv; type: ADME, organism-based, Canis lupus familiaris; settings: in vivo; procedure, shortened: as §1
[22] = Plasma clearance in Sprague-Dawley rat at 10 mg/kg, po and 2 mg/kg, iv; type: ADME, organism-based; procedure, shortened: as §1
[23] = Plasma clearance in Beagle dog at 2 mg/kg, po and 0.5 mg/kg, iv; type: ADME, organism-based, Canis lupus familiaris; procedure, shortened: as §1
[24] = Half life in Sprague-Dawley rat at 10 mg/kg, po and 2 mg/kg, iv; type: ADME, organism-based; settings: in vivo; procedure, shortened: as §1
[25] = Half life in Beagle dog at 2 mg/kg, po and 0.5 mg/kg, iv; type: ADME, organism-based, Canis lupus familiaris; settings: in vivo; procedure, shortened: as §1
[26] = Bioavailability in Sprague-Dawley rat at 10 mg/kg, po and 2 mg/kg, iv; type: ADME, organism-based; settings: in vivo; procedure, shortened: as §1
[27] = Bioavailability in Beagle dog at 2 mg/kg, po and 0.5 mg/kg, iv; type: ADME, organism-based, Canis lupus familiaris; settings: in vivo; procedure, shortened: as §1
Canis familiaris [28] = experiment: Dose normalised AUC in Beagle dog at 2 mg/kg, po by LC-MS analysis; type: ADME, organism-based, Canis lupus familiaris; parameters: dose 2 mg/kg, route oral; settings: in vivo; procedure, shortened: as §1
[29] = Solubility of the compound in water at pH 2; type: physicochemical
Procedure, shortened: (§5)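 Water solubility of the solid compound measured at pH 2 and at pH 7.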

[30] = Solubility of the compound in water at pH 7; type: physicochemical; procedure, shortened: as §5
[31] = Volume of distribution in Sprague-Dawley rat at 10 mg/kg, po and 2 mg/kg, iv; type: ADME, organism-based; settings: in vivo; procedure, shortened: as §1
[32] = molecular target: Human immunodeficiency virus type 1 reverse transcriptase (Human immunodeficiency virus 1, UniProt Q72547, K103N); experiment: Inhibition of Human immunodeficiency virus reverse transcriptase K103N mutant by SPA assay
Procedure, shortened: (§6)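 Recombinant HIV-1 RT polymerase scintillation proximity assay run with mutant enzyme, reported as Ki (nM). Values are geometric means of at least two determinations, each within 2-fold of the mean; SEM is given where there were ≥3 determinations.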

[33] = molecular target: Human immunodeficiency virus type 1 reverse transcriptase (Human immunodeficiency virus 1, UniProt Q72547, Y181C); experiment: Inhibition of Human immunodeficiency virus reverse transcriptase Y181C mutant by SPA assay; procedure, shortened: as §6
[34] = Bioavailability in Beagle dog at 1 mg/kg, po and 0.25 mg/kg, iv; type: ADME, organism-based, Canis lupus familiaris; settings: in vivo; procedure, shortened: as §1
Canis familiaris [35] = experiment: Dose normalised AUC in Beagle dog at 1 mg/kg, po by LC-MS analysis; type: ADME, organism-based, Canis lupus familiaris; parameters: dose 1 mg/kg, route oral; settings: in vivo; procedure, shortened: as §1

SMILES | AUC/dose (Rattus norvegicus) | inhibition [2] | inhibition [3] | inhibition [4] | inhibition [5] | inhibition [6] | inhibition [7] | inhibition [8] | Ki [9] | IC95 [10] | IC95 [11] | IC95 [12] | IC95 [13] | Activity (MT4) | inhibition [14] | inhibition [15] | inhibition [16] | inhibition [17] | inhibition [18] | inhibition [19] | other results
N#Cc1cc(Cl)cc(Oc2cc(OCc3n[nH]c4nc(N)ccc34)ccc2Cl)c1 | 2.3 µM·h | Active | Active | Active | Active | Active | inactive | Active | 0.2 nM | 4.9 nM | 12 nM | 27 nM | 26 nM | Non-toxic | Active | Active | Active | Active | Active | inactive | AUC/dose (Canis familiaris [1]): 3.1 µM·h; inhibition [20]: Active
N#Cc1cc(Cl)cc(Oc2c(Cl)ccc3c2cnn3Cc2n[nH]c3nc(N)ccc23)c1 | 3.64 µM·h | Active | Active | Active | Active | Active | inactive | Active | 0.61 nM | 4.1 nM | 9.7 nM | 68 nM | 43 nM | Non-toxic | Active | Active | Active | Active | Active | inactive | Vd [21]: 2 L/kg; clearance [22]: 4.7 mL/min/kg; clearance [23]: 7.6 mL/min/kg; half-life [24]: 6.3 h; half-life [25]: 2.8 h; bioavailability [26]: 39%; bioavailability [27]: 32%; AUC/dose (Canis familiaris [28]): 1.33 µM·h; solubility [29]: 40 µg/mL (≈ 88.8 µM); solubility [30]: < 0.1 µg/mL; Vd [31]: 2.5 L/kg; Ki [32]: 1.7 nM; Ki [33]: 1.9 nM; inhibition [20]: Active
N#Cc1cc(Cl)cc(Oc2cc(OCc3n[nH]c4ncccc34)ccc2Cl)c1 | 0.1 µM·h | – | – | – | – | – | – | – | 0.12 nM | 10 nM | 15 nM | 22 nM | 52 nM | Non-toxic | – | – | – | – | – | – | bioavailability [26]: 7.5%; bioavailability [34]: 3%; AUC/dose (Canis familiaris [35]): 0.14 µM·h; solubility [29]: < 0.1 µg/mL; Ki [32]: 0.22 nM; Ki [33]: 0.23 nM
